Inconclusive results are not listed.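 The calls were made as follows, unless noted: active = RAM network inhibition above 8.4% in each of two replicates, 3 SD over the compound average; inconclusive = above 8.4% inhibition in only one replicate; inactive = 8.4% inhibition or less in each replicate.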
Columns and labels:
[1] = OD615 S. cerevisiae growth inhibition, permissive medium, pilot counter-assay, permissive growth control for S. cerevisiae lifespan shortening project (AID 705;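 active = growth inhibition above 25% in both replicates, a cutoff set 3 SD above the mean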); settings: OD615, 24 h, at 10 µM, active compounds read high
Procedure, shortened: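 Material: engineered DeaD yeast; Compound: one dose 10 µM, DMSO 0.25% final; Detection: absorbance (optical density) at 615 nm; Buffer or medium: permissive raffinose/galactose medium; Timing: 24 h exposure, 30 °C.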

[2] = Restrictive medium S. cerevisiae growth inhibition, OD615, pilot screen of yeast lifespan reduction project, restrictive growth control (AID 706;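 active = growth inhibition above a set limit, 3 SD over mean compound inhibition, in both replicates, cut at about 43% in these data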;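 also: modified DeaD lifespan yeast strain shifted to restrictive glucose medium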); settings: OD615, 48 h, at 10 µM, active compounds read high
Procedure, shortened: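 Buffer or medium: restrictive glucose medium (CSMM-D); test system: modified S. cerevisiae; doses: single dose of 10 µM compound final, 0.25% DMSO; schedule: 48 h compound exposure at 30 °C; detection: absorbance (optical density) measured at 615 nm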

[3] = viability gain of MRP-1-high H69AR cells under doxorubicin, pilot screen, MRP-1 activator project, CellTiter-Glo, duplicate (AID 807;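 active = viability increase at or above a cutoff of the median across tested compounds plus 3 SD, cut at about 8.5% in these data, passing the limit was not always enough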;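 also: compound pretreatment 18-22 h then 72 h combined with doxorubicin; 0% = doxorubicin alone and 100% = vehicle without doxorubicin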); settings: H69AR viability with doxorubicin, CellTiter-Glo luminescence; at 10 µM; active compounds read high
[4] = growth suppression of beta-catenin knockout HCT116, pilot screen, human colon tumor cells (AID 823;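 active = cell viability at or below a set limit in both duplicate runs, the limit being the all-compound median minus 4 SD, cut at about 23% in these data, passing the limit was not always enough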;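 also: 0% = wells killed by 20 µM Hyamine and 100% = untreated DMSO cell wells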); settings: CellTiter-Glo, 60 h, at 10 µM, active compounds read low
[5] = growth suppression of PTEN-deleted HCT116, pilot screen, cell-based, HCT116 clonal line, CellTiter-Glo (AID 824;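 active = viability at or below 27.92% in each of two runs, the all-compound median minus 4 SD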;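 also: 0% = 20 µM Hyamine control and 100% = vehicle cell control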); settings: 60 h, at 10 µM, active compounds read low
[6] = inhibitors of the yeast RAM network, pilot screen, dse1pr::URA3 reporter, 5-FOA selection (AID 869;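 active = inhibition over a set limit, the all-compound mean plus 3 SD, in both replicate runs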;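 also: 0% = DMSO wells with no growth and 100% = 10 µM 1-NA-PP1 with full growth; RAM network block rescues cells from 5-FOA so hits raise OD615 growth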); settings: S. cerevisiae dse1pr::URA3 5-FOA growth, OD615, 2 d; at 10 µM; active compounds read high; strain carries analog-sensitive mutant Cbk1 kinase
[7] = RAM signaling pathway blockade in yeast – S. cerevisiae, Pdr1DBD-CYC8 efflux-inhibited sensitized strain, primary screen (AID 1298);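 also: 0% = DMSO untreated cells without growth and 100% = 10 µM 1-NA-PP1 full growth; higher means more yeast growth rescued from 5-FOA killing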; settings: S. cerevisiae cbk1-as DSE1-URA3 strain, 5-FOA growth OD615, 2 d; at 50 µM; active compounds read high

COCCNC(=O)CN(c1ccc(C)cc1)S(=O)(=O)c1ccc(SC)cc1
inactive: growth inhibition [1] -10.6% | growth inhibition [2] -12.2% | viability increase [3] -0.9% | viability [4] 96.2% | viability [5] 84.2% | inhibition [6] 0.71% | RAM network inhibition [7] 5.17%

CC(c1ccccc1)C1C(C#N)=C(N)OC2=C1C(=O)CCC2 (stereo not drawn)
inactive: growth inhibition [1] -19% | growth inhibition [2] -12.4% | viability increase [3] -0.93% | viability [4] 88% | viability [5] 91.3% | inhibition [6] 3.24% | RAM network inhibition [7] 1.95%

CCCc1cc(C(=O)NC2CCCC2)no1
inactive: growth inhibition [1] -11.7% | growth inhibition [2] -2.35% | viability increase [3] 0.7% | viability [4] 103% | viability [5] 98.1% | inhibition [6] 0.365% | RAM network inhibition [7] 3.3%

O=S(=O)(Nc1ccc2nc(C(F)(F)F)[nH]c2c1)c1ccccc1
inactive: growth inhibition [1] -1.94% | growth inhibition [2] -0.635% | viability increase [3] 0.27% | viability [4] 85.5% | viability [5] 82% | inhibition [6] 0.97% | RAM network inhibition [7] 1.68%

Nn1c(SCc2nc3ccccc3[nH]2)nnc1-c1cccnc1
inactive: growth inhibition [1] 4.54% | growth inhibition [2] 14.9% | viability increase [3] -2.44% | viability [4] 90.2% | viability [5] 95.7% | inhibition [6] 1.13% | RAM network inhibition [7] 1.82%

CC12CCC(C(=O)NCc3ccco3)(OC1=O)C2(C)C (stereo not drawn)
inactive: growth inhibition [1] -9.57% | growth inhibition [2] -9.65% | viability increase [3] -2.96% | viability [4] 98.3% | viability [5] 93.2% | inhibition [6] 1.42% | RAM network inhibition [7] -0.27%

Clc1ccc(C2CC(c3cccs3)n3ncnc3N2)cc1Cl (stereo not drawn)
inactive: growth inhibition [1] -2.88% | growth inhibition [2] 29.1% | viability increase [3] -5.77% | viability [4] 80.2% | viability [5] 72.9% | inhibition [6] 0.94% | RAM network inhibition [7] -1.53%

c1ccc(-c2ccc(-c3nc(-c4cccnc4)no3)cc2)cc1
inactive: growth inhibition [1] 16.4% | growth inhibition [2] 20% | viability increase [3] -0.01% | viability [4] 80.8% | viability [5] 89.3% | inhibition [6] 0.455% | RAM network inhibition [7] -0.01%

Cc1ccc2oc3c(c(=O)c2c1)C(c1ccc(F)cc1)N(CCCN1CCOCC1)C3=O (stereo not drawn)
inactive: growth inhibition [1] -3.52% | growth inhibition [2] -0.585% | viability increase [3] -4.72% | viability [4] 91% | viability [5] 89.6% | inhibition [6] 0.595% | RAM network inhibition [7] 0.29%

O=C(COc1ccccc1)Nc1ccc(S(=O)(=O)N2CCCC2)cc1
inactive: growth inhibition [1] -12.9% | growth inhibition [2] -12.5% | viability increase [3] -1.84% | viability [4] 99.5% | viability [5] 88.7% | inhibition [6] 2.33% | RAM network inhibition [7] 2.76%

Cc1ccc(C(=O)Nc2ccc(S(=O)(=O)N3CCN(C)CC3)cc2)o1
inactive: growth inhibition [1] -8.11% | growth inhibition [2] -0.785% | viability increase [3] -0.32% | viability [4] 104% | viability [5] 103% | inhibition [6] 1.32% | RAM network inhibition [7] 3.17%

CCOC(=O)C1CCCN(Cc2nc(N)nc(Nc3ccccc3OC)n2)C1 (stereo not drawn)
inactive: growth inhibition [1] -0.44% | growth inhibition [2] -2.06% | viability increase [3] -3.66% | viability [4] 88.8% | viability [5] 83.4% | inhibition [6] 0.15% | RAM network inhibition [7] 0.43%

Cc1[nH]c2ccccc2c1CCC(N)=O
inactive: growth inhibition [1] -0.405% | growth inhibition [2] 3.01% | viability increase [3] -1.34% | viability [4] 101% | viability [5] 96.2% | inhibition [6] 1.92% | RAM network inhibition [7] 3.67%

CCOC(=O)N1CCC(NC(=O)CS(=O)(=O)Cc2nc(-c3ccc(C)cc3)oc2C)CC1
inactive: growth inhibition [1] -20.3% | growth inhibition [2] -37.1% | viability increase [3] 0.42% | viability [4] 75.3% | viability [5] 81.3% | inhibition [6] 0.44% | RAM network inhibition [7] 0.36%

COC(=O)C1=C(C)Nc2nc(-c3ccccc3)nn2C1c1ccc(C)o1 (stereo not drawn)
inactive: growth inhibition [1] -4.19% | growth inhibition [2] 12.3% | viability increase [3] -4.23% | viability [4] 78.3% | viability [5] 76.1% | inhibition [6] 2.19% | RAM network inhibition [7] 1.2%

COc1cccc(C(=O)N2CCSC2=S)c1
inactive: growth inhibition [1] -10.4% | growth inhibition [2] 3.34% | viability increase [3] -0.12% | viability [4] 97% | viability [5] 97.5% | inhibition [6] 0% | RAM network inhibition [7] -1.3%

COc1cccc(C(=O)Nc2cc(=O)n(C)c(=O)n2C)c1
inactive: growth inhibition [1] -11% | growth inhibition [2] -8.35% | viability increase [3] -2.05% | viability [4] 103% | viability [5] 97.4% | inhibition [6] 2.98% | RAM network inhibition [7] 2.08%

CCCS(=O)(=O)n1nc(-c2ccc(OC)cc2OC)cc1N
inactive: growth inhibition [1] -6.52% | growth inhibition [2] -22.5% | viability increase [3] -2.51% | viability [4] 101% | viability [5] 102% | inhibition [6] -0.255% | RAM network inhibition [7] 4.63%

CCOC(=O)N1CCN(CC(=O)Nc2cc3c(cc2C(C)=O)OCO3)CC1
inactive: growth inhibition [1] 2.37% | growth inhibition [2] 13% | viability increase [3] -3.17% | viability [4] 94.2% | viability [5] 98.9% | inhibition [6] 0.555% | RAM network inhibition [7] 2.4%

O=C(c1ccc(N2CCCCS2(=O)=O)cc1)N1CCN(c2ccc(N3CCOCC3)nn2)CC1
inactive: growth inhibition [1] 3.18% | growth inhibition [2] 14.7% | viability increase [3] -0.03% | viability [4] 105% | viability [5] 106% | inhibition [6] 0.09% | RAM network inhibition [7] 1.25%

N#CCCN1CCN(S(=O)(=O)c2ccc(S(=O)(=O)N3CCCC3)cc2)CC1
inactive: growth inhibition [1] 0.995% | growth inhibition [2] 7.04% | viability increase [3] 1.73% | viability [4] 101% | viability [5] 104% | inhibition [6] 1.29% | RAM network inhibition [7] 8.15%

CCOC(=O)Cn1c(=O)oc2cc(S(=O)(=O)NCC3CCCO3)ccc21 (stereo not drawn)
inactive: growth inhibition [1] -10.1% | growth inhibition [2] -10.7% | viability increase [3] -1.7% | viability [4] 99.8% | viability [5] 103% | inhibition [6] 0.325% | RAM network inhibition [7] 2.41%

COc1ccc(NC(=O)CN(c2cc(C)cc(C)c2)S(=O)(=O)c2c(C)noc2C)cc1
inactive: growth inhibition [1] -19.1% | growth inhibition [2] -14.2% | viability increase [3] -2.45% | viability [4] 95.2% | viability [5] 101% | inhibition [6] 0.19% | RAM network inhibition [7] 2.39%

Cc1ccc(NC(=O)NCCN2C(=O)C3C4C=CC(C4)C3C2=O)cc1 (stereo not drawn)
inactive: growth inhibition [1] -8.32% | growth inhibition [2] 10.9% | viability increase [3] -0.07% | viability [4] 98% | viability [5] 102% | inhibition [6] 0.865% | RAM network inhibition [7] 1.04%

Source: PubChem BioAssay
